Sampled rows, rich in hits. Any-hit rate of the full collection: about 1.5%.
CCR6 antag: CCR6 receptor antagonists, primary screen, cell-based, CHO-K1, luminescence, beta-arrestin, uHTS; C-C chemokine receptor type 6 (Homo sapiens), P51684; CHO-K1 CCR6 PathHunter beta-arrestin, CCL20-stimulated; inhibition, % at 20 µM; actives 0.49% (n = 340,000); AID 493098, 2011;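 active means compounds whose inhibition of the agonist-driven luminescence signal at 20 µM reaches about 50%, limit read from the data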;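 further: cells stimulated with CCL20 at 14 nM final; plate controls were DMSO with CCL20 for no effect and DMSO without agonist for full effect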
APJ antag: antagonists of human apelin receptor APJ, primary screen, CHO-K1 cells, beta-arrestin complementation, luminescence; P35414; inhibition, % at 20 µM; actives 0.32% (n = 330,000);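 active means inhibition above about 40% at 20 µM, limit read from the data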;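 further: cells challenged with 10 nM apelin-13 agonist together with compound; plate controls were apelin-13 plus DMSO wells for no effect and DMSO wells lacking apelin-13 for full effect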
APJ agonist: agonists of human apelin receptor APJ, primary screen, CHO-K1 cells, PathHunter beta-arrestin, luminescence; actives 0.11% (n = 330,000); P35414; 0% DMSO wells, 100% apelin; activation, % at 20 µM;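 active means activation more than six SD over the plate average, tested at 20 µM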;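 further: 0% = DMSO alone and 100% = apelin-13 at 10 nM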
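assay system = CHO-K1 APJ beta-arrestin complementation cell line | input = cell density 1000 per well | dosing = compound 20 µM once, DMSO 1% | timing = compound 90 min 25 °C, reagent 1 h | measured by = luminescence from split beta-galactosidase complementation, Galacton Star/Emerald II substrate | read-out basis = APJ agonist activity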
CXCR6 inh: CXCR6 receptor inhibitors, primary screen, cell-based, beta-arrestin, luminescence, CHO-K1 PathHunter, 1536-well | C-X-C chemokine receptor type 6 (Homo sapiens), O00574 | inhibition, % at 20 µM | actives 0.36% (n = 360,000) | AID 602244, 2012; in the data active means inhibition above about 34%, passing the limit was not always enough;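 further: antagonist mode with CXCL16 agonist at 10 nM final; 0% = 10 nM CXCL16 with DMSO and 100% = unstimulated wells without agonist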
HTR2A ag: mouse Htr2a agonists via beta-arrestin recruitment, primary screen, cell-based, luminescence | CHO-K1 mHTR2A beta-arrestin complementation; percent of 30 µM serotonin response | activation, % at 7.6 µM | actives 0.66% (n = 360,000) | AID 624169, 2012;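 active means activation above a run cutoff, the mean activation of all tested compounds plus 3 SD, cut at about 14% in these data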;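 further: 0% = plate median of compound wells and 100% = 30 µM serotonin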
Target sequence (P35363 whole entry, looked up): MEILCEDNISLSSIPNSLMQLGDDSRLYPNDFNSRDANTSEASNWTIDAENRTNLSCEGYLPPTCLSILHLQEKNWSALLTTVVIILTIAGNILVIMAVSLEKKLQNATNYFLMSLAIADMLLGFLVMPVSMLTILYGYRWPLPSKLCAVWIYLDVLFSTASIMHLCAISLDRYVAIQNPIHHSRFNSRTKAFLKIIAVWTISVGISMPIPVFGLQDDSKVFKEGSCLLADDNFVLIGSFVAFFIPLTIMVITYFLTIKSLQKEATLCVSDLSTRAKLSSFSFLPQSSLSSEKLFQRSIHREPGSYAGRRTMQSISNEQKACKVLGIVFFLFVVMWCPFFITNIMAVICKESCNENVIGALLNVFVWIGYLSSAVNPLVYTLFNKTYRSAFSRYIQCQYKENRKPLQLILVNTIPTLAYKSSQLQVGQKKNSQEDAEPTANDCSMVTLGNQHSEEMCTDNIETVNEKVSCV
NTR1 ag: agonists of human NTR1, primary screen, imaging, U2OS cells, beta-arrestin-GFP, high content; activation, % at 20 µM; actives 0.17% (n = 330,000); Neurotensin receptor type 1 (Homo sapiens), P30989; NTR1-U2OS beta-arrestin-GFP spot imaging, agonist mode;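 active means activation at or above 40% of the spot to cytoplasm intensity ratio, with at least 20 cells analyzed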;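 further: 0% = DMSO without peptide and 100% = 100 nM NTR1 peptide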
OPRM1 ag: OPRM1 agonists via beta-arrestin recruitment, confirmation, counter-screen for mouse HTR2A agonist project, cell-based, luminescence, single concentration; shares compounds with HTR2A ag; U2OS OPRM1 beta-arrestin PathHunter; DMSO 0%, DAMGO 9.3 µM 100%; activation, % at 9.3 µM; actives 5.3% (n = 2,300); AID 624380, 2012;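 active means mean activation above the mean of DMSO-only wells plus 3 SD, cut at about 0.5% in these data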
HTR2A ag conf: mouse HTR2A agonists, beta-arrestin recruitment, confirmation, cell-based, luminescence, CHO-K1 PathHunter, triplicate; shares compounds with HTR2A ag; DMSO 0%, 30 µM serotonin 100%; activation, % at 7.6 µM; actives 19% (n = 2,300); AID 624381, 2012;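 active means mean activation across triplicates above the hit threshold derived in the original primary screen, cut at about 15% in these data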
Starred values were filed as active, the others as inactive.

Results for COc1ccc(CCN2C(=O)C3C(C2=O)C2C=CC3C23CC3)cc1OC (centres undefined) ?
CCR6 antag: 13.1; APJ antag: 6.2; APJ agonist: -1.5; CXCR6 inh: -1.0; HTR2A ag: 4.0; NTR1 ag: -0.3

Results for CCOc1ccc(S(=O)(=O)NCC2(N3CCCCC3)CCCCC2)cc1 ?
CCR6 antag: 16.6; APJ antag: -0.7; APJ agonist: -3.9; CXCR6 inh: 6.1; HTR2A ag: 16.8*; NTR1 ag: 0.9; OPRM1 ag: -0.7; HTR2A ag conf: -1.2

What do the screens show for `O=C(COC(=O)CNC(=O)c1cccc([N+](=O)[O-])c1)Nc1cccc(S(=O)(=O)N2CCCC2)c1`?
CCR6 antag: 8.7; APJ antag: -15.3; APJ agonist: -0.3; CXCR6 inh: -6.8; HTR2A ag: -1.8; NTR1 ag: 3.3

Results for Cc1cc(C)cc(N(CC(=O)NC2CCCC2)C(=O)CCC(=O)Nc2cc(C)ccn2)c1 ?
CCR6 antag: 34.8; APJ antag: 13.8; APJ agonist: -4.2; CXCR6 inh: 9.4; HTR2A ag: 6.4; NTR1 ag: -0.6

How did Cc1ccc(-n2ncc3c(N4CCCC4)ncnc32)c(C)c1 do in these assays?
CCR6 antag: -1.3; APJ antag: 3.8; APJ agonist: -2.4; CXCR6 inh: 0.0; HTR2A ag: 8.0; NTR1 ag: 1.4

What do the screens show for `C/C(=N/NC(=O)c1ccoc1C)c1cccc(NC(=O)C2CC2)c1`?
CCR6 antag: 11.6; APJ antag: -13.7; APJ agonist: -3.2; CXCR6 inh: 4.3; HTR2A ag: -0.5; NTR1 ag: 1.4

Results for CCOc1ccccc1NC(=O)CSc1nnc(CNC(=O)c2ccccc2F)o1 ?
CCR6 antag: -5.2; APJ antag: 8.6; APJ agonist: -2.6; CXCR6 inh: 3.5; HTR2A ag: 16.6*; NTR1 ag: 0.2; OPRM1 ag: -0.8; HTR2A ag conf: -4.1

How did O=C(Cn1cncn1)N/N=C/c1ccncc1 do in these assays?
CCR6 antag: 4.3; APJ antag: -15.4; APJ agonist: -1.8; CXCR6 inh: 4.1; HTR2A ag: 23.1*; NTR1 ag: 0.3; OPRM1 ag: 0.3; HTR2A ag conf: 3.0

What do the screens show for `Cc1ccccc1S(=O)(=O)N(C)C[C@@H]1OCc2ccccc2-c2c(n(C)c3ccccc23)C(=O)N([C@H](C)CO)C[C@@H]1C`?
CXCR6 inh: 8.7; HTR2A ag: 56.3*; OPRM1 ag: -0.3; HTR2A ag conf: 3.6

What do the screens show for `CCOC(=O)C1CCN(Cc2cccc(Oc3ccc(Cl)cc3)c2)CC1`?
CCR6 antag: 9.2; APJ antag: -15.6; APJ agonist: -2.7; CXCR6 inh: -10.2; HTR2A ag: 20.2*; NTR1 ag: 0.5; OPRM1 ag: -0.3; HTR2A ag conf: 69.8*

How did CCSc1nnc([C@H](Cc2ccccc2)NC(=O)OC(C)(C)C)o1 do in these assays?
CCR6 antag: 5.1; APJ antag: 2.7; APJ agonist: -2.2; CXCR6 inh: -1.6; HTR2A ag: -2.2; NTR1 ag: 6.9

How did Cc1cccc(C(=O)Nc2scc(-c3ccc(Br)cc3)c2C(=O)O)c1 do in these assays?
CCR6 antag: -5.0; APJ antag: 18.8; APJ agonist: -2.5; CXCR6 inh: 0.4; HTR2A ag: 9.4; NTR1 ag: 0.7

Screening data deposited in PubChem by several laboratories.
